Compounds with a hit are over-represented: about 4.3% of the library has one in this group of screens.
GalR3 antagonist – GalR3 antagonists in HEK293 cells, primary screen, cell-based, fluorescence readout. inhibition, % at 3 µM. hit rate 0.44% among 360,000. HEK293 GalR3-CNG cAMP membrane potential fluorescence; galR3 body fused to GalR1 C-terminus. AID 651719, 2012. Galanin receptor type 3 (Homo sapiens), O60755;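 active means inhibition above the screen-wide average plus 3 SD, cut at about 13% in these data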;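 further: forskolin and galanin both at EC90 stimulate the cells; cAMP rise reported by CNG channel membrane potential dye signal; 0% = forskolin plus galanin with DMSO and 100% = forskolin alone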
OX1R antag-1 – OX1R (HCRTR1) antagonists, primary screen, fluorescence, CHO/OX1R cells, Fluo-8 calcium, orexin A; Orexin/Hypocretin receptor type 1 (Homo sapiens), O43613; Fluo-8 calcium fluorescence; inhibition, % at 5 µM; hit rate 0.43% among 330,000;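 active means inhibition above its plate's threshold, mean inhibition of all tested compounds on the plate plus 3 SD, cut at about 37% in these data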;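 further: 0% = orexin A challenge wells and 100% = SB-334867-A antagonist wells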
Target sequence (O43613 whole entry, looked up): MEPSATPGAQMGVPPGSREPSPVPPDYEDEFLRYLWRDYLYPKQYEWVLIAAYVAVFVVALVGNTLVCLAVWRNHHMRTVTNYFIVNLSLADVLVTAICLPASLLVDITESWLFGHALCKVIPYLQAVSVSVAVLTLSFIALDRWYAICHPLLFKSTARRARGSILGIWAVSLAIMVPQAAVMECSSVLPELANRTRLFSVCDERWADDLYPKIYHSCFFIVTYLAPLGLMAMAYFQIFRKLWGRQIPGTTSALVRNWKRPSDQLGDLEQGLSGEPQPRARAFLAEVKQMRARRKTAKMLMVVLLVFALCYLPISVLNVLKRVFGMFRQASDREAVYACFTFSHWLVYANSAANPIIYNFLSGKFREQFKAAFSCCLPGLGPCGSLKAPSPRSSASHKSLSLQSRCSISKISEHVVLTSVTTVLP
CHO parental Ca – ATP-evoked calcium signal inhibitors, parental CHO, primary screen, counter-screen for OX1R antagonist project, cell-based, fluorescence, Fluo-8 calcium dye. hit rate 0.63% among 330,000. inhibition, % at 5.6 µM. parental CHO-K1, ATP-induced calcium, Fluo-8 fluorescence. AID 463079, 2010;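 active means inhibition above that plate's mean sample inhibition plus 3 SD, cut at about 26% in these data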;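 further: 0% = ATP-challenged DMSO wells and 100% = DMSO wells without ATP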
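test system = CHO parental line | reagent = ATP stimulus | measured by = intracellular calcium via Fluo-8 no-wash fluorescent dye | control set = ATP and no-ATP DMSO wells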
OX1R antag-2 – antagonists of human orexin 1 receptor (OX1R). hit rate 1.8% among 330,000. OX1R-expressing cells, FRET antagonist read-out. inhibition, % at 6.6 µM. Orexin/Hypocretin receptor type 1 (Homo sapiens), O43613. AID 485270, 2010; in the data active means inhibition mostly above about 38%, no sharp cut-off; inactive means mostly below about 40%;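 further: 0% = agonist challenge alone and 100% = reference antagonist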
TAAR1 ag – human TAAR1 agonists, primary screen, Fluo-8 calcium fluorescence, CHO RD-HGA16 cells. Trace amine-associated receptor 1 (Homo sapiens), Q96RJ0. vehicle wells 0%, saturating PEA agonist 100%. activation, % at 3 µM. hit rate 0.99% among 360,000. AID 624467, 2012;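 active means activation above the mean activation of all test compounds in the run plus 3 SD, cut at about 38% in these data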
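System: CHO RD-HGA16 cells carrying human TAAR1 plus Gα16; Incubation: 17-24 h seeding, 75 min 37 °C dye, 30 min RT; Measured by: Fluo-8 fluorescence, 5 s baseline then 140 s kinetic read; Control set: DMSO and PEA EC100; Replication: single well for each compound.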
TAAR1 antagonist – human TAAR1 antagonists, primary screen, Fluo-8 calcium fluorescence, CHO RD-HGA16 cells. AID 624466, 2012. antagonist. inhibition, % at 3 µM. hit rate 1.5% among 360,000;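 active means inhibition above a per-plate cutoff, the mean inhibition of test compounds on that plate plus 3 SD, cut at about 49% in these data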;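 further: 0% = DMSO plus EC80 beta-PEA response and 100% = DMSO alone without agonist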
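System: CHO RD-HGA16 cells bearing hTAAR1. Reagent: EC80 β-phenethylamine stimulus. Schedule: seeding 17-24 h prior, 75-min 37 °C, 30-min RT dye loading. Signal: Fluo-8 intracellular calcium dye fluorescence, real-time kinetic reads. Read-out: % inhibition from peak post-agonist over basal fluorescence ratio. Benchmarks: vehicle wells and EC80 agonist wells. Replicates: n of 1.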
An asterisk follows results filed as active; / = not tested or not shown.

SMILES	GalR3 antagonist	OX1R antag-1	CHO parental Ca	OX1R antag-2	TAAR1 ag	TAAR1 antagonist
CCOC(=O)[C@H]1[C@H]2COc3ccc(Cl)cc3[C@@H]2N2C(=O)CNC(=O)[C@@]12C	-6	-2	-12	6	12	16
COc1cccc(CCC2C(=O)CCCC2=O)c1	-1	/	/	/	1	4
O=C(NCc1ccccc1)[C@H]1CCCN1C(=O)[C@H]1CCCN1C(=O)c1cccc(F)c1	1	/	/	/	1	-7
Cc1cccc2cc(C#N)c(NCCNC(=O)c3ccccc3)nc12	-6	/	/	/	3	14
CCCN(C(=O)c1cc(S(=O)(=O)N(C)c2ccccc2OC)ccc1C)C1CCS(=O)(=O)C1 (stereo not drawn)	-2	/	/	/	3	-8
O=C(NCc1ccc(Cl)cc1)c1ccc(-n2cccn2)nc1	3	-8	-7	12	41*	8
NC(c1csc(NC(=O)Nc2ccc(OC(F)(F)F)cc2)n1)C1CCCCC1 (stereo not drawn)	-8	/	/	/	47*	8
CCOc1ccccc1N1CCN(C/C=C/c2ccc(N(C)C)cc2)CC1	-1	-40	-35	42	37*	-9
O=C(N[C@H](Cc1ccccc1)C(=O)NCCCN1CCCC1=O)[C@H]1O[C@@H](n2ccc(=O)[nH]c2=O)[C@H](O)[C@@H]1O	-8	/	/	/	1	9
CCOC(=O)c1c(C)[nH]c(C(=O)COC(=O)/C=C/c2ccc(OC(F)F)cc2)c1C	-12	-22	-10	1	0	-3
CNC(=O)C(=O)NCC1OCCN1S(=O)(=O)c1ccc([N+](=O)[O-])cc1 (stereo not drawn)	0	-25	-6	72*	5	-14
COc1ccc(OC)c(/C=N\NC(=O)c2ccc(-c3ccccc3)cc2)c1	-2	/	/	/	4	42
CCOC(=O)C1CCCN(C(=O)c2ccc(-c3ccc([N+](=O)[O-])cc3)o2)C1 (stereo not drawn)	-1	-30	-13	29	49*	37
COc1ccc(S(=O)(=O)N2CCN(c3ccc(C)cc3C)CC2)cc1OC	2	-25	36*	14	0	-6
CCn1c(SCc2ccc(C(=O)Nc3cc(C)cc(C)c3)cc2)nnc1-c1ccncc1	-2	-26	-11	33	22	59*
Cc1ccc(C)c(C(=O)N(Cc2nc(-c3ccc(Cl)cc3)no2)C(C)C)c1	5	-31	36*	28	-1	-8
COc1cc(/C=N/NC(=O)c2cccc(NC(=O)c3ccccc3Cl)c2)ccc1O	-2	-5	2	23	15	53*
Cn1c(C(=O)OCC(=O)NCc2cccs2)cc2sccc21	-6	-29	0	21	25	-4
CCc1ncc(C(O)c2ccc(Cl)cc2)n1Cc1ccccc1 (stereo not drawn)	-6	/	/	/	6	-2
Cc1ccc(CC(=O)Nc2ncc([N+](=O)[O-])s2)cc1	5	-10	10	40*	11	22
CC1Cc2ccccc2N1C(=O)COC(=O)c1ccc([N+](=O)[O-])o1 (stereo not drawn)	0	5	-5	40*	2	9
CCC(=O)N1Cc2cc(C(=O)Nc3nccs3)nc(-c3cccc(-c4ccccc4OC)c3)c2[C@H]1CCO	2	/	/	/	14	57*
COC(=O)C1CCCN1S(=O)(=O)c1ccc2ccccc2c1 (stereo not drawn)	-9	-7	-17	12	12	-11
CC1(C)CC(N2CCCC2)=CC(=[N+]2CCCCCC2)C1	55*	-19	6	5	1	3
COC1=CC(=O)c2ccccc2C1=O	/	9	-3	92*	/	/
SMILES	GalR3 antagonist	OX1R antag-1	CHO parental Ca	OX1R antag-2	TAAR1 ag	TAAR1 antagonist
O=C(NCC(F)(F)F)C1C(=O)Nc2ccccc2C(=O)N1C1CCCC1 (stereo not drawn)	-1	/	/	/	4	-7
O=C(CCS(=O)(=O)Cc1ccccc1)Nc1ncc([N+](=O)[O-])s1	-2	-15	-2	49*	5	-4
CC(C)(C)OC(=O)N(Cc1ccccc1)Cc1cccc(OCc2cccc(NC(=O)c3ccccc3)c2)c1	-6	/	/	/	2	24
CC(C)CNc1ncnc2c1ncn2[C@H]1CN(CCc2ccccc2)C[C@@H](CO)O1	-4	/	/	/	41*	-11
Fc1cccc(CNc2ncnc3cc(Cl)ccc23)c1F	-11	-18	-3	23	3	4
Cc1cn([C@H]2C[C@H](O)[C@@H](CCC(=O)NCc3ccc(N(C)C)cc3)O2)c(=O)[nH]c1=O	-3	/	/	/	0	-3
Cc1cc(/C=C2/C(=O)N(C)C(=S)N2C)ccc1N1CCCC1	-3	65*	42*	6	26	48
Cc1cc(/C=C2\SC(=S)NC2=O)c(C)n1-c1ccccc1	-4	-18	-16	45*	-1	19
C[C@H]1CN([C@@H](C)CO)C(=O)CCCn2cc(nn2)CO[C@@H]1CN(C)C(=O)CCC(F)(F)F	-8	/	/	/	0	3
CCCCN1C(=O)C(CC(=O)NCCN2CCOCC2)CC(C(=O)N(C)C)=C1C (stereo not drawn)	-7	/	/	/	0	-9
CCN1C(=O)/C(=C/c2ccc(N3CCCC3)cc2)NC1=S	-3	74*	62*	27	84*	82*
CC1(c2nnnn2Cc2ccccc2)CCC(=O)N1Cc1cccnc1 (stereo not drawn)	-6	/	/	/	1	-11
CCn1cnc2c(Nc3cc(F)cc(F)c3)nc(C#N)nc21	-4	-32	-10	7	11	-6
N#Cc1ccc(OS(=O)(=O)c2ccc(-c3ccon3)s2)cc1	-3	5	34*	17	2	3
Oc1ccc(Cl)cc1C=Nc1ccccc1Br	-2	4	0	9	3	-13
COc1ccccc1NS(=O)(=O)c1cc2c3c(c1)CCN3C(=O)CC2	2	-3	-7	19	4	-24
Cc1c(C(=O)O)nn(-c2cccc(C(F)(F)F)c2)c(=O)c1C#N	-5	-13	0	38	0	-20
CC(C)C(NS(=O)(=O)c1cccc2nsnc12)C(=O)NC1CCCCC1 (stereo not drawn)	-6	0	-11	75*	0	-2
CCc1nnc2n1N=C(c1ccc([N+](=O)[O-])cc1)CS2	-2	-12	-11	56*	2	-44

Compound activity: PubChem, The Scripps Research Institute Molecular Screening Center
